This note sets out measurements from ChEMBL document CHEMBL4118206, “Synthesis, characterization and cytotoxicity studies of 1,2,3-triazoles and 1,2,4-triazolo [1,5-a] pyrimidines in human breast cancer cells” (Bioorg Med Chem Lett, 2018).

SMILES strings stand for the structures. Activity calls are given as the source filed them. The calls are words filed in the database; no cut-off is given here.

One may read the IC50 as the concentration that gives 50% inhibition.

Data set [1] relates to MCF7. The experiment in a line: Cytotoxicity against human MCF7 cells assessed as cell growth inhibition after 72 hrs by alamar blue assay. Format: functional, cell-based. As to conditions: MCF7, 72 h.
Data set [2] has as its target Vascular endothelial growth factor receptor 1 (Homo sapiens) (UniProt P17948). The experiment in a line: Inhibition of VEGFR1 in human MCF7 cells assessed as downregulation of protein expression at 1 uM after 48 hrs by Western blot method relative to beta-actin. Format: cell-based. The method in brief:
(§1)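 MCF7 cells were seeded at 300,000 per 6 cm dish in RPMI + 10% FBS and grown 24 h. They were then treated in RPMI + 2% FBS for 48 h, harvested and immunoblotted at 40 µg protein per lane. Blots were probed with primary antibodies against VEGFR1 and β-actin.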
(In general: Immunoblotting shows a protein as a band on a membrane.)

The target is the same in data set [3]. The experiment in a line: Inhibition of VEGFR1 in human MCF7 cells assessed as downregulation of protein expression at 0.5 uM after 48 hrs by Western blot method relative to beta-actin. Format: cell-based. An outline of the steps: as §1
A further data set concerns Ishikawa. The experiment in a line: Cytotoxicity against human Ishikawa cells assessed as cell growth inhibition after 72 hrs by alamar blue assay. Format: functional, cell-based. Background: The colour change of resazurin is a common sign of viable cells or microbes.
Another data set relates to BT-474. The experiment in a line: Cytotoxicity against human BT474 cells assessed as cell growth inhibition after 72 hrs by alamar blue assay. The note with it: BT-474, 72 h. Format: functional, cell-based.
Data set [4] concerns MCF7. The experiment in a line: Cytotoxicity against human MCF7 cells assessed as cell growth inhibition at 25 uM by alamar blue assay. Format: functional, cell-based. The note with it: TDE = time-dependent effect. The method in brief:
(§2)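 MCF7 cells were seeded at 5000 per well. After 24 h they were exposed to 25 µM compound. Viability was read with AlamarBlue after a 4 h reagent incubation at 24, 48 and 72 h of treatment.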

Data set [5] addresses Vascular endothelial growth factor receptor 1 (Homo sapiens) (UniProt P17948). The experiment in a line: Inhibition of VEGFR1 in human MCF7 cells assessed as downregulation of protein expression after 48 hrs by Western blot method. Format: cell-based. The method in brief:
as §1

Data set [6] has as its system MCF7. As to the kind of experiment: Effect on beta-actin protein expression in human MCF7 cells at 0.5 to 2 uM after 48 hrs by Western blot method. Format: ADME, cell-based. The note with it: mcf7, 48 h. The method in brief:
as §1

Data set [7] relates to MDA-MB-231. The experiment in a line: Cytotoxicity against human MDA-MB-231 cells assessed as cell growth inhibition after 72 hrs by alamar blue assay. Format: functional, cell-based. The note with it: MDA-MB-231, 72 h.
Data set [8] addresses Vascular endothelial growth factor receptor 1 (Homo sapiens) (UniProt P17948). As to the kind of experiment: Inhibition of VEGFR1 in human MCF7 cells assessed as downregulation of protein expression at 2 uM after 48 hrs by Western blot method relative to beta-actin. Format: cell-based. An outline of the steps: as §1
For data set [9], the system named is MCF7. The experiment in a line: Cytotoxicity against human MCF7 cells assessed as cell growth inhibition at 25 uM after 72 hrs by alamar blue assay. Format: functional, cell-based. The method in brief: as §2
In data set [10] the test system is MDA-MB-231. The experiment in a line: Cytotoxicity against human MDA-MB-231 cells assessed as cell growth inhibition at 25 uM after 72 hrs by alamar blue assay. Format: functional, cell-based.
For data set [11], the target named is Vascular endothelial growth factor receptor 1 (Homo sapiens) (UniProt P17948). As to the kind of experiment: Inhibition of VEGFR1 in human MCF7 cells assessed as downregulation of protein expression at 5 uM after 48 hrs by Western blot method relative to beta-actin. Format: cell-based. An outline of the steps:
as §1

Data set [12] has the same target. The experiment in a line: Inhibition of VEGFR1 in human MCF7 cells assessed as downregulation of protein expression at 15 uM after 48 hrs by Western blot method relative to beta-actin. Format: cell-based. The method in brief: as §1
For data set [13], the system named is MCF7. As to the kind of experiment: Effect on beta-actin protein expression in human MCF7 cells at 5 to 15 uM after 48 hrs by Western blot method. Format: ADME, cell-based. The note with it: mcf7, 48 h. An outline of the steps: as §1
Data set [14] deals with Vascular endothelial growth factor receptor 1 (Homo sapiens) (UniProt P17948). The experiment in a line: Inhibition of VEGFR1 in human MCF7 cells assessed as downregulation of protein expression at 10 uM after 48 hrs by Western blot method relative to beta-actin. Format: cell-based. An outline of the steps:
as §1

Chain of Vascular endothelial growth factor receptor 1 (Homo sapiens) (P17948 whole entry): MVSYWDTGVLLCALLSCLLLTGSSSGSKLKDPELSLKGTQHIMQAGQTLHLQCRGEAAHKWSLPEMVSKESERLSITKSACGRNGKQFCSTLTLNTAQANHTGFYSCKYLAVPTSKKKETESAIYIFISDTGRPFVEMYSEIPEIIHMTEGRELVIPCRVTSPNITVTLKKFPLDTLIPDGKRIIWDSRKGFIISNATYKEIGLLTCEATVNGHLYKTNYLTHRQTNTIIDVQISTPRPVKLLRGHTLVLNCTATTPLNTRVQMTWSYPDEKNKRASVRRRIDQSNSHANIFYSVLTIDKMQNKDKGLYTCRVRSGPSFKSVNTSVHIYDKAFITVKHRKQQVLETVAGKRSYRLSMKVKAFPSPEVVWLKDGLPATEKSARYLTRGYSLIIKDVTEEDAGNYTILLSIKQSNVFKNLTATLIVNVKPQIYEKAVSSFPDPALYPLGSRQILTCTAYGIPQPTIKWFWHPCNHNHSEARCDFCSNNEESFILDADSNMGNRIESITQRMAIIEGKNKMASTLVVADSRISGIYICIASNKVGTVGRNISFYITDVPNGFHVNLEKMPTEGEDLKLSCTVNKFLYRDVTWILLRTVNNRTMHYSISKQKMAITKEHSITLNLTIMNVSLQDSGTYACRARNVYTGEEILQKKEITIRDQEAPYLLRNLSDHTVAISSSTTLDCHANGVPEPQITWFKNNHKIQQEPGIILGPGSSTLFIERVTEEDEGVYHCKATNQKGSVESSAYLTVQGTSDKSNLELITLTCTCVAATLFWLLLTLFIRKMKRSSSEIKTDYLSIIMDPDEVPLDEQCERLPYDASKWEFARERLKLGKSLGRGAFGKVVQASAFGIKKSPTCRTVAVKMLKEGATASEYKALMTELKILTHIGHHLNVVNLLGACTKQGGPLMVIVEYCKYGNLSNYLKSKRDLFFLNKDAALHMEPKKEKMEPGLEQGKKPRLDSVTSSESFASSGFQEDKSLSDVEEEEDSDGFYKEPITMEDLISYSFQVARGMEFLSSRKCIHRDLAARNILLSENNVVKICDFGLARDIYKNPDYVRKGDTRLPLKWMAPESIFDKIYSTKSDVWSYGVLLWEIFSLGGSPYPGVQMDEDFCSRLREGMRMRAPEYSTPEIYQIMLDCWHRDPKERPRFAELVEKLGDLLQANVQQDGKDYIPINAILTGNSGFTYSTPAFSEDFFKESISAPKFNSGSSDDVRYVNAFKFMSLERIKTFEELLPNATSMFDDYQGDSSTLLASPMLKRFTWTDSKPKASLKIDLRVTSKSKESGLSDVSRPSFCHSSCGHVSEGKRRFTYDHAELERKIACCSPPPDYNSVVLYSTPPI

Consider `Clc1ccccc1-c1ccc(-n2cc(-c3ccccc3)nn2)cc1`, for which the IC50 with MCF7 [1] is below 50 µM.

Consider `Cc1ccccc1-c1ccc(-n2cc(-c3ccccc3)nn2)cc1`, for which the IC50 in the data set on MCF7 [1] is below 50 µM.

For `N#Cc1cncc(-c2ccc(-n3cc(-c4ccccc4)nn3)cc2)c1`, the IC50 with MCF7 [1] was below 50 µM.

With `CCOc1cc(F)ccc1-c1ccc(-n2cc(-c3ccccc3)nn2)cc1`, the values for the fold change (FC) in [2], in data set [3] and in data set [8] were 0.29, 0.8 and 0.54, respectively. The IC50 was 1.97 µM with Ishikawa, 4.08 µM with BT-474, 1.69 µM with MCF7 [1] and 4.81 µM with MDA-MB-231 [7]. In addition, the “growth inhibition (GI)” value in the data set on MCF7 [4] was “Tde”. Moreover, in data set [5], the inhibition entry is “Dose-dependent effect”. In the data set on MCF7 [6], the Activity entry was “Non-Toxic”.

Regarding `COc1ccc(F)cc1-c1ccn2ncnc2n1`, the “growth inhibition (GI)” value in the data set with MCF7 [9] and in the data set with MDA-MB-231 [10] was “inactive” throughout. For the same molecule, the IC50 with MCF7 [1] and in the data set with MDA-MB-231 [7] was above 100 µM each time.

For the molecule `CS(=O)(=O)c1cccc(-c2ccc(-n3cc(-c4ccccc4)nn3)cc2)c1`, the IC50 in the data set on MCF7 [1] was below 50 µM.

Regarding `c1ccc(-c2ccc(-n3cc(-c4ccccc4)nn3)cc2)cc1`, the IC50 in the data set on MCF7 [1] was below 50 µM.

On to `CCOc1cc(F)ccc1-c1ccn2ncnc2n1`, for which the “growth inhibition (GI)” value in the data set on MCF7 [9] and in the data set with MDA-MB-231 [10] was “inactive” throughout. Moreover, the figures for the IC50 in the data set with MCF7 [1] and in the data set with MDA-MB-231 [7] were 93.8 µM and 50.3 µM, respectively.

Regarding `Clc1ccccc1-c1ccccc1-c1ccn2ncnc2n1`, the “growth inhibition (GI)” value in the data set with MCF7 [9] and with MDA-MB-231 [10] was “inactive” throughout. In addition, the IC50 in the data set on MCF7 [1] and in the data set on MDA-MB-231 [7] was above 100 µM in each case.

With `Fc1ccc(Cl)cc1-c1ccc(-n2cc(-c3ccccc3)nn2)cc1`, the IC50 with MCF7 [1] is below 50 µM.

With `Fc1ccc(Cl)cc1-c1ccn2ncnc2n1`, the “growth inhibition (GI)” value in the data set on MCF7 [9] and in the data set on MDA-MB-231 [10] was “inactive” in each case. Besides, the IC50 in the data set on MDA-MB-231 [7] was above 100 µM.

As to `COc1ccc(F)cc1-c1ccc(-n2cc(-c3ccccc3)nn2)cc1`, the IC50 in the data set on MCF7 [1] was below 50 µM.

With `c1ccc(-c2cn(-c3ccc(-c4cc5ccccc5s4)cc3)nn2)cc1`, the fold change (FC) in [11] was 0.8; in data set [12], 0.63; in [14] it was 0.7. Besides, the values for the IC50 with BT-474 and in the data set with MCF7 [1] were below 50 µM and 14.4 µM, respectively. Further, in data set [5], the inhibition entry was “Dose-dependent effect”. The Activity entry in the data set with MCF7 [13] is recorded as “Non-Toxic”.

As to `Clc1ccccc1-c1ccn2ncnc2n1`, the “growth inhibition (GI)” value in the data set with MCF7 [9] and in the data set on MDA-MB-231 [10] was “inactive” throughout. Further, the IC50 in the data set on MCF7 [1] and with MDA-MB-231 [7] was above 100 µM each time.

As for `Fc1ccc(-c2ccn3ncnc3n2)cn1`, the “growth inhibition (GI)” value with MCF7 [9] and in the data set on MDA-MB-231 [10] was “inactive” each time. Besides, the IC50 in the data set on MCF7 [1] and in the data set with MDA-MB-231 [7] was above 100 µM each time.

For `c1ccc(-c2ccn3ncnc3n2)cc1`, the IC50 in the data set on MCF7 [1] was 3.91 µM; in the data set on MDA-MB-231 [7] it was above 100 µM. Also, the “growth inhibition (GI)” value in the data set with MDA-MB-231 [10] is “inactive”.

Turning to `N#Cc1cncc(-c2ccn3ncnc3n2)c1`, the “growth inhibition (GI)” value with MCF7 [9] and in the data set on MDA-MB-231 [10] was “inactive” in each case. Also, the IC50 in the data set on MDA-MB-231 [7] is above 100 µM.
